Laboratory results from paper PMC5221563 (Molecular cancer therapeutics, 2016).
Where two headings read alike, the source gives them in different places.

Legend:
[1] = Tolerability in mice; format: in vivo; conditions: 200 mg/kg daily administered either intravenously or orally
[2] = tested on: PARP cleavage in MiaPaCa-2 cells; assay: Western blot for PARP cleavage; format: cell-based, human; conditions: 72 hrs
In short: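 1×10^6 MiaPaCa-2 cells were grown overnight in 100 mm dishes to ~50% confluence. They were exposed to the indicated test compound concentrations for 72 hrs. Protein was extracted, separated by SDS-PAGE and western blotted with a PARP antibody, using β-actin as the loading control.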

[3] = tested on: MiaPaCa-2 cells; assay: Annexin V FITC apoptosis, combination treatment; format: cell-based, human; conditions: MiaPaCa-2, combination with gemcitabine or oxaliplatin, 96 hrs
In short: (§1)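 Human PDAC cells plated at 50,000 per well in six-well plates. After 24 hrs, exposed for 96 hrs to test compound, gemcitabine, oxaliplatin, or test compound plus either drug. Cells trypsinized; equal numbers stained with Annexin V FITC and propidium iodide per kit protocol. Analysed by flow cytometry.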

[4] = tested on: CD44+/CD133+/EpCAM+ MiaPaCa-2 CSC tumors; assay: MiaPaCa-2 CSC subcutaneous xenograft; format: in vivo, ICR-SCID mice
In short: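 CD44+/CD133+/EpCAM+ MiaPaCa-2 cells, isolated by FACS, were kept in serum-free sphere medium (1:1 DMEM/F-12K with B27 and N2). 1×10^6 cells were implanted subcutaneously on both flanks of 4-week-old female ICR-SCID mice. Growth was confirmed in one mouse after 2–3 weeks. Tumor-bearing mice were then randomized into 2 groups of 6: vehicle control or treatment.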

[5] = tested on: MiaPaCa-2 cells; assay: MTT isobologram synergy analysis; format: cell-based, human; conditions: MiaPaCa-2, KPT-9274 (60, 120 or 180 nM) with oxaliplatin (2, 4 or 8 μM), 72 hrs
In short: (§2)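 Cells at 5,000 per well in 96-well plates were treated after 24 hrs with test compound (60, 120 or 180 nM), a chemotherapy partner, or both for 72 hrs. The MTT read-out used 5 mg/mL reagent for 2 hrs, formazan dissolved in DMSO and absorbance at 595 nm. Mean absorbance went into isobologram analysis, and the combination index was calculated.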

[6] = tested on: L3.6pl PDAC tumors; assay: L3.6pl subcutaneous xenograft; format: in vivo
In short: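 Four-week-old female ICR-SCID mice: 10 per group were trocared bilaterally s.c. with ~50 mg L3.6pl tumor fragments, then randomised. Treatment was diluent or test compound 140 mg/kg i.v., 5 times per week for 4 weeks. At day 21 the control arm got 140 mg/kg i.v. once daily, 5 days a week, for one more week. Tumor weight, body weight and side effects were tracked; excised tumors were H&E stained.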

[7] = target: PAK4-vimentin interaction (Homo sapiens, UniProt O96013); assay: Co-immunoprecipitation of PAK4 and vimentin; format: cell-based; conditions: vs control treatment
In short: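 Lysates (200 micro gram protein) from control or test-compound-treated cells were immunoprecipitated with PAK4 or vimentin antibodies. The immunoprecipitates were resolved on a 10% gel, western blotted and probed with anti-PAK4 or anti-vimentin antibodies, with loading and internal controls. Two independent experiments were run.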

[8] = tested on: L3.6pl cells; assay: Clonogenic assay, combination treatment; format: cell-based; conditions: combination with gemcitabine or oxaliplatin
In short: (§3)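 Cells were seeded at 50,000 per well in six-well plates and allowed to attach for 24 hrs. They were then exposed for 72 hrs to test compound, gemcitabine, oxaliplatin or a combination. Afterwards, 1,000 cells per condition were re-seeded in 100 mm dishes and grown. Colonies were stained, counted and photographed.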

[9] = tested on: L3.6pl cells; assay: Annexin V FITC apoptosis, combination treatment; format: cell-based; conditions: combination with gemcitabine or oxaliplatin, 96 hrs
In short: as §1

[10] = tested on: multi-drug transporters; assay: Multi-drug transporter substrate status; format: in vitro ADME; conditions: data not shown
[11] = tested on: p-PAK4 and group I PAKs in DU-145 prostate cancer cell line; assay: PAK isoform phosphorylation in DU-145 cells; format: cell-based; conditions: sub-IC50 amount
[12] = tested on: PAK4, p-PAK4, cyclin D1, p-PAK2 in MiaPaCa-2 cells; assay: Western blot of PAK4 and related signaling; format: cell-based, human
In short: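 MiaPaCa-2 cells (1×10^6 per 100 mm dish, ~50% confluent) were exposed to test compound for 72 hrs. Protein was extracted and western blotted, and blots were probed for p-PAK4 and p-PAK2 with β-actin as the loading control. Blots are representative of two independent experiments.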

[13] = tested on: MiaPaCa-2 cells; assay: Clonogenic assay, combination treatment; format: cell-based, human; conditions: MiaPaCa-2, combination with gemcitabine or oxaliplatin
In short: as §3

[14] = tested on: AsPC-1 tumors; assay: AsPC-1 subcutaneous xenograft; format: in vivo, ICR-SCID mice; conditions: KPT-9274 single agent, p < 0.05
[15] = tested on: L3.6pl cells; assay: MTT isobologram synergy analysis; format: cell-based; conditions: 72 hrs
In short: as §2

[16] = target: PAK4 (Homo sapiens, UniProt O96013); conditions: cited from earlier work
[17] = tested on: multi-drug transporters; conditions: cited from earlier work
[18] = clinical trial NCT00932126; cited from earlier work
[19] = 140 mg/kg IV, 5 days per week, SCID mice

Sequence of PAK4 (O96013 whole entry): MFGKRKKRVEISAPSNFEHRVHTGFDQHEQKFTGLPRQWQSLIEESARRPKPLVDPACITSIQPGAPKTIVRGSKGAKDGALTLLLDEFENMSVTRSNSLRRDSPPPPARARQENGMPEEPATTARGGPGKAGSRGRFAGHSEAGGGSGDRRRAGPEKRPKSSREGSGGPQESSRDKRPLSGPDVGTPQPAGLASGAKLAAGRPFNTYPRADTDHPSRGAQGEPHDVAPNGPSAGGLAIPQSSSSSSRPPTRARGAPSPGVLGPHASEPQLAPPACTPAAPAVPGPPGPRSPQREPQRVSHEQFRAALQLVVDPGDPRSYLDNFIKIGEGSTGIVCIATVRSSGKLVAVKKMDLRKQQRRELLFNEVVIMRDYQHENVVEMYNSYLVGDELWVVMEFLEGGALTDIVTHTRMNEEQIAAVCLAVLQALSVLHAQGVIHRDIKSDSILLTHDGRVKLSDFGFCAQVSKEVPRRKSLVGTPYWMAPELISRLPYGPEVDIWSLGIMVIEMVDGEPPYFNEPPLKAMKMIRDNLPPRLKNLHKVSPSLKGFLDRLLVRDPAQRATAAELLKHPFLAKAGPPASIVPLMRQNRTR
Sequence of PAK4-vimentin interaction (O96013 whole entry): as above

SMILES: Nc1ccc(/C=C/C(=O)NCc2cc3cc(-c4ccc(C(=O)N5CCC(F)(F)CC5)cc4)cc(-c4ccc(F)cc4)c3o2)cn1 [KPT-9274]
- tolerability in mice [1]: well tolerated
- PARP cleavage (western blot) [2]: significant PARP cleavage
- apoptosis, combination vs either single agent alone [3]: statistically significant enhancement in apoptosis
- suppression of CSC tumors ([4]; 140 mg/kg once daily i.v.): almost complete suppression of CSC tumors
- combination index (CI) [5]: < 1
- effect on large established tumors (control group, mean tumor 1500 mg) ([6]; 140 mg/kg IV per day from day 21, 3 doses): regress large established tumors
- anti-tumor activity on L3.6pl tumors [6, 19]: completely eliminated
- outward signs of toxicity, body weight loss [6, 19]: did not see any outward signs of toxicity, body weight loss
- PAK4-vimentin interaction (co-immunoprecipitation) [7]: disruption of PAK4-vimentin interaction
- colony formation, combination vs single agents alone [8]: inhibition of colony formation
- apoptosis, combination vs either single agent alone [9]: statistically significant enhancement in apoptosis
- substrate of the multi-drug transporters [10]: not a substrate of the multi-drug transporters
- p-PAK4 versus group I PAKs [11]: selective inhibition of p-PAK4 sparing other group I PAKs
- p-PAK2 level (western blot) [12]: without effecting
- p-PAK4 level (western blot) [12]: reduced
- colony formation, combination vs single agents alone [13]: inhibition of colony formation
- tumor growth, AsPC-1 xenograft [14]: statistically significant inhibition of tumor growth
- combination index (CI) ([15]; KPT-9274 (60, 120 or 180 nM) with gemcitabine (10, 20 or 40 nM)): < 1
- combination index (CI) ([15]; KPT-9274 (60, 120 or 180 nM) with oxaliplatin (2, 4 or 8 μM)): < 1

SMILES: COc1nc(NCCc2c[nH]c3ccccc23)nc(Nc2ccc3[nH]ncc3c2)n1 [KY-04031]
- binding affinity towards PAK4 [16]: very low binding affinity

SMILES: Cc1nc(Nc2n[nH]c3c2CN(C(=O)N[C@H](CN(C)C)c2ccccc2)C3(C)C)c2sccc2n1 [PF-03758309]
- substrate of the multi-drug transporters [17]: substrate of the multi-drug transporters
- human bioavailability [18]: < 1%

SMILES: Nc1ccn([C@@H]2O[C@H](CO)[C@@H](O)C2(F)F)c(=O)n1 [gemcitabine, reference compound]
- response of CSC tumors ([4]; 50 mg/kg i.p.): do not respond
